We go through 6 molecules from ChEMBL document CHEMBL1781892, “Microwave assisted synthesis and structure-activity relationship of 4-hydroxy-N'-[1-phenylethylidene]-2H/2-methyl-1,2-benzothiazine-3-carbohydrazide 1,1-dioxides as anti-microbial agents” (2011).

Common to all, as to format: functional
The subject of test [1] is Aspergillus fumigatus. In words: Antifungal activity against Aspergillus fumigatus using 1 x 10^5 spore/100 uL after 72 hrs by microdilution method.
The test system of test [2] is Aspergillus flavus. Description: Antifungal activity against Aspergillus flavus using 1 x 10^5 spore/100 uL after 72 hrs by microdilution method.
Test [3] in a line: Antifungal activity against Trichoderma reesei using 1 x 10^5 spore/100 uL after 72 hrs by microdilution method. In short, it runs like this: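 Spores washed from malt agar cultures with sterile 0.85% saline plus 0.1% Tween 80, adjusted to about 1.0×10^5 per 100 µl well. Compounds from a 1 mg/ml DMSO stock were serially diluted in malt broth with inoculum in 96-well plates and incubated 72 h at 28 °C. MIC is the lowest concentration with no visible growth under a binocular microscope. DMSO served as negative control.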

Test [4] relates to Aspergillus niger. Description: Antifungal activity against Aspergillus niger using 1 x 10^5 spore/100 uL after 72 hrs by microdilution method.
The test system of test [5] is Trichoderma viride. Description: Antifungal activity against Trichoderma viride using 1 x 10^5 spore/100 uL after 72 hrs by microdilution method.
For test [6], the system named is Aspergillus niger. Description: Antifungal activity against Aspergillus niger using 1 x 10^5 spore/100 uL assessed as 99.5% fungal killing of original inoculum after 72 hrs by microdilution method.
The test system of test [7] is Trichoderma viride. Description: Antifungal activity against Trichoderma viride using 1 x 10^5 spore/100 uL assessed as 99.5% fungal killing of original inoculum after 72 hrs by microdilution method.
Test [8] deals with Curvularia australiensis. In words: Antifungal activity against Drechslera australiensis using 1 x 10^5 spore/100 uL after 72 hrs by microdilution method.
The nature of test [9]: Antifungal activity against Trichoderma reesei using 1 x 10^5 spore/100 uL assessed as 99.5% fungal killing of original inoculum after 72 hrs by microdilution method.
The test system of test [10] is Curvularia australiensis. Description: Antifungal activity against Drechslera australiensis using 1 x 10^5 spore/100 uL assessed as 99.5% fungal killing of original inoculum after 72 hrs by microdilution method.
Test [11] deals with Aspergillus fumigatus. In words: Antifungal activity against Aspergillus fumigatus using 1 x 10^5 spore/100 uL assessed as 99.5% fungal killing of original inoculum after 72 hrs by microdilution method.
The test system of test [12] is Aspergillus flavus. In words: Antifungal activity against Aspergillus flavus using 1 x 10^5 spore/100 uL assessed as 99.5% fungal killing of original inoculum after 72 hrs by microdilution method.

SMILES strings stand for the structures.

Take `C/C(=N\NC(=O)C1=C(O)c2ccccc2S(=O)(=O)N1)c1ccc(Cl)cc1Cl`: the MIC in the test on Aspergillus fumigatus [1] was 67.4 ×10⁻² umol; in the test with Aspergillus flavus [2] it was 71.8 ×10⁻² umol; in [3], 59.4 ×10⁻² µmol; against Aspergillus niger [4], 74.6 ×10⁻² umol; against Trichoderma viride [5], 62.9 ×10⁻² umol; in the test on Curvularia australiensis [8] it was 62 ×10⁻² umol. The MFC in the test on Aspergillus niger [6] came out at 149 ×10⁻² umol; in the test with Trichoderma viride [7] it was 125.7 ×10⁻² umol; in test [9], 119 ×10⁻² µmol; in the test on Curvularia australiensis [10], 123.9 ×10⁻² umol; in the test with Aspergillus fumigatus [11] it was 142.5 ×10⁻² umol; with Aspergillus flavus [12], 143.5 ×10⁻² umol.

With `C/C(=N\NC(=O)C1=C(O)c2ccccc2S(=O)(=O)N1C)c1ccc(Br)cc1`, the MIC against Aspergillus fumigatus [1] came out at 85.5 ×10⁻² umol; against Aspergillus flavus [2] it was 93.4 ×10⁻² umol; in [3], 74.6 ×10⁻² µmol; in the test with Aspergillus niger [4], 96 ×10⁻² umol; in the test with Trichoderma viride [5] it was 74.3 ×10⁻² umol; with Curvularia australiensis [8], 77.3 ×10⁻² umol. Also, the MFC was above 200 ×10⁻² umol in the test with Aspergillus niger [6]; 139.4 ×10⁻² umol in the test on Trichoderma viride [7]; 142 ×10⁻² µmol in [9]; 148.4 ×10⁻² umol in the test with Curvularia australiensis [10]; 177 ×10⁻² umol in the test with Aspergillus fumigatus [11]; 189.8 ×10⁻² umol with Aspergillus flavus [12].

With `C/C(=N\NC(=O)C1=C(O)c2ccccc2S(=O)(=O)N1C)c1ccccc1Br`, the MIC stood at 83.6 ×10⁻² umol with Aspergillus fumigatus [1]; 89.4 ×10⁻² umol in the test on Aspergillus flavus [2]; 74.5 ×10⁻² µmol in test [3]; 93.1 ×10⁻² umol in the test on Aspergillus niger [4]; 75.4 ×10⁻² umol against Trichoderma viride [5]; 76.2 ×10⁻² umol in the test with Curvularia australiensis [8]. Moreover, the MFC is 186 ×10⁻² umol with Aspergillus niger [6]; 149.9 ×10⁻² umol in the test on Trichoderma viride [7]; 151 ×10⁻² µmol in [9]; 151.7 ×10⁻² umol in the test with Curvularia australiensis [10]; 163.6 ×10⁻² umol with Aspergillus fumigatus [11]; 168.5 ×10⁻² umol in the test on Aspergillus flavus [12].

In the case of `C/C(=N\NC(=O)C1=C(O)c2ccccc2S(=O)(=O)N1)c1ccccc1Br`, the MIC against Aspergillus fumigatus [1] amounted to 83.8 ×10⁻² umol; against Aspergillus flavus [2], 90 ×10⁻² umol; in test [3] it was 74.8 ×10⁻² µmol; against Aspergillus niger [4] it was 93.2 ×10⁻² umol; against Trichoderma viride [5], 75.6 ×10⁻² umol; in the test with Curvularia australiensis [8], 76.3 ×10⁻² umol. Besides, the MFC with Aspergillus niger [6] came to 186.8 ×10⁻² umol; in the test with Trichoderma viride [7], 142.4 ×10⁻² umol; in test [9], 147 ×10⁻² µmol; with Curvularia australiensis [10], 158.4 ×10⁻² umol; in the test with Aspergillus fumigatus [11] it was 157.3 ×10⁻² umol; in the test with Aspergillus flavus [12], 177.7 ×10⁻² umol.

As for `C/C(=N\NC(=O)C1=C(O)c2ccccc2S(=O)(=O)N1)c1ccc(Cl)c(Cl)c1`, the MIC came out at 68.1 ×10⁻² umol in the test on Aspergillus fumigatus [1]; 75.2 ×10⁻² umol in the test on Aspergillus flavus [2]; 59.2 ×10⁻² µmol in test [3]; 75.2 ×10⁻² umol against Aspergillus niger [4]; 61.3 ×10⁻² umol with Trichoderma viride [5]; 61.8 ×10⁻² umol against Curvularia australiensis [8]. Further, the MFC in the test on Aspergillus niger [6] was found to be 150.2 ×10⁻² umol; in the test with Trichoderma viride [7] it was 118.7 ×10⁻² umol; in test [9] it was 108 ×10⁻² µmol; with Curvularia australiensis [10], 123.4 ×10⁻² umol; with Aspergillus fumigatus [11], 136.2 ×10⁻² umol; with Aspergillus flavus [12], 150.3 ×10⁻² umol.

In the case of `CN1C(C(=O)NN)=C(O)c2ccccc2S1(=O)=O`, the MIC in the test with Aspergillus fumigatus [1] is above 100 ×10⁻² umol; in the test with Aspergillus flavus [2] it was above 100 ×10⁻² umol; in test [3] it was above 100 ×10⁻² µmol; with Aspergillus niger [4], above 100 ×10⁻² umol; with Trichoderma viride [5] it was above 100 ×10⁻² umol; with Curvularia australiensis [8], above 100 ×10⁻² umol. In addition, the MFC in the test with Aspergillus niger [6] is above 200 ×10⁻² umol; in the test on Trichoderma viride [7] it was above 200 ×10⁻² umol; in test [9] it was above 200 ×10⁻² µmol; in the test with Curvularia australiensis [10], above 200 ×10⁻² umol; in the test on Aspergillus fumigatus [11], above 200 ×10⁻² umol; in the test with Aspergillus flavus [12], above 200 ×10⁻² umol.
